According to ChEMBL document CHEMBL4513216, “Probing the Open Global Health Chemical Diversity Library for Multistage-Active Starting Points for Next-Generation Antimalarials” (ACS Infect Dis, 2020):

Assay: Toxicity liver stage against HepG2, at 10uM
Type: cell-based
Parameters: test concentration 10 uM, cell line HepG2-A16-CD81EGFP
Conditions: human, HepG2-A16-CD81EGFP cells; read-out: INHIBITION
Summary of the method: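 Uninfected HepG2-A16-CD81EGFP cells, 3 × 10^3 per well, 1536-well, plated on prespotted compound at 10 μM final, parasite-free screening media added to match infected plates; puromycin 10 μM positive, DMSO 0.5% negative; run in parallel with 48 h PbLuc assay at 37 °C, 5% CO2; viability by CellTiter-Glo luminescence, normalized to controls.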

Row | SMILES | cytotoxicity at 10 µM [%]
1 | CNC(=O)C1(c2cnccn2)CCCN1C(=O)c1ccc(F)cc1 (configuration not stated) | 0.918
2 | CCOCCCC(=O)Nc1[nH]nc(-c2ccncc2)c1C | 7.98
3 | CC(C)C(=O)Nc1cccc(OCC(=O)NCc2ccccc2F)c1 | -6.19
4 | COc1c(F)cccc1C(=O)NC(C)c1cnn(C)c1 (configuration not stated) | 24.5
5 | COc1ccc(N2CCC(C(=O)/N=c3/[nH]ccs3)CC2)nn1 | -13.6
6 | Fc1cccnc1N1CCC2(CNCCC2(F)F)C1 (configuration not stated) | -7.15
7 | COc1ccccc1OCC(=O)Nc1ncccc1C | 0.464
8 | O=C(CN1CCCCCC1=O)NCC1CCN(c2ccccc2)C1 (configuration not stated) | -6.5
9 | O=C1CC(NCc2ccccn2)CN1CCc1ccc(F)cc1 (configuration not stated) | 7.18
10 | CCS(=O)(=O)c1ccccc1C(=O)NCc1ccnc(N(C)C)c1 | -3.92
11 | Cc1cc(C2CCC2)nc(N(C)Cc2ncccc2C)n1 | -0.392
12 | N#Cc1ccnc(N2CCN(C(=O)Cc3ccc4c(c3)CCO4)CC2)c1 | -4.1
13 | O=c1[nH]nc2c(N3CCCCCC3)nccn12 | 10.5
14 | CSc1nnc(CC2CCN(C(=O)CCc3cccnc3)CC2)n1C | -43.5
15 | COCCNC(=O)Nc1ccc(-n2cncn2)c(C(F)(F)F)c1 | -5.92
16 | CCc1cc(C(=O)N2CCC(O)(Cn3ccc4ccncc43)CC2)no1 | -18.7
17 | Cc1ncsc1C(=O)OCCN1CCCCCC1=O | -4.27
18 | CCN1C(=O)CC(c2ccccc2)C12CCN(CC1CCOCC1)CC2 (configuration not stated) | 3.06
19 | CC(C)c1ccc(S(=O)(=O)Cc2nc(N)nc(N(C)C)n2)cc1 | -11.1
20 | CC(=O)N1CCC2(CCCN(S(=O)(=O)c3ccccc3)C2)C1 (configuration not stated) | 0.169
21 | Cc1ccsc1C(=O)N1CCC(Nc2cccnc2)CC1 | -136
22 | CN(C)C(=O)C1OC2(CCN(C(=O)N(C)C)CC2)c2ccccc21 (configuration not stated) | 8.04
23 | COc1cccc([C@H]2CN(C(=O)c3cc(C)on3)C[C@@H]2N)c1 | 3.14

Row | SMILES | cytotoxicity at 10 µM [%]
24 | Cc1sc(NC(=O)CN(C)S(C)(=O)=O)c(C#N)c1C | 4.7
25 | CC(=O)N1CCc2nc(C3CCN(c4ncccn4)C3)ncc2C1 (configuration not stated) | -30
26 | CNc1ncccc1C(=O)N1CCCC2(CCN(C)CC2)CC1 | -9.17
27 | COc1ccc(C(=O)Nc2c(C(=O)N(C)C)nn(C)c2C)cc1 | 6.03
28 | Cc1nc(N)cc(C2CCN2CCC(N)=O)n1 (configuration not stated) | -1.21
29 | COc1cc(CNC(=O)N(Cc2ccc(F)cc2F)C2CC2)ccn1 | -9.17
30 | c1cc(CN2CCC(c3ccc4c(c3)OCO4)CC2)ccn1 | -5.21
31 | Clc1ccc(C2(CNC3=NCCN3)CCCCC2)cc1 | 38.2
32 | COC[C@]1(O)CCN(C(=O)c2cccc(CN(C)C)c2)CC1(C)C | 3.26
33 | COCC1CC2(CCN(C(=O)c3cnc4ccccc4c3)CC2)CO1 (configuration not stated) | -142
34 | CCc1noc(CN2CCC(c3ccnn3CCO)CC2)n1 | -11
35 | CCOc1cccc(CNc2ccccc2C(=O)OC)c1O | 6.69
36 | Cn1ccnc1-c1noc(NCc2ccccc2)n1 | -3.49
37 | Cc1nc2n(n1)CC(Nc1ncnc3c1CCC3)CC2 (configuration not stated) | -44.1
38 | CCOc1ccc(C(=O)n2cccn2)cc1 | 0.45
39 | CC(C)n1ccnc1C1CCN(C(=O)c2ccc(SCCO)cc2)CC1 | -0.232
40 | OCc1cccc(OCc2ccon2)c1 | 0.266
41 | COC[C@@]12CCC[C@@H]1CN(C(=O)COC1CCCC1)C2 | 4.35
42 | CCC(C#N)NC(=O)CCCOc1cccc(C(C)=O)c1 (configuration not stated) | -35.1
43 | COc1cccc(-n2cc(-c3ccnc(N[C@@H](CO)C(C)C)n3)cn2)c1 | -1.15
44 | COc1ccccc1NC(=O)CSC1CCc2ccccc2NC1=O (configuration not stated) | 20
45 | O=C(CCN1CCCCC1)N1CCC(Cc2ccc(CO)cc2)C1 (configuration not stated) | -7.33
46 | CCCc1n[nH]c(C2CN(CCc3cccs3)CCO2)n1 (configuration not stated) | 4.1

Row | SMILES | cytotoxicity at 10 µM [%]
47 | NC(=O)CN(CC(=O)NCc1cc(F)cc(F)c1)C1CCCC1 | -8.58
48 | CCN1CCCC(CN(C)c2nccc(-c3ccc(C)nc3C)n2)C1 (configuration not stated) | -13.5
49 | COCCN1CCCC2(CCN(c3nccnc3N(C)C)C2)C1=O (configuration not stated) | -0.525
50 | CCc1ncnc2c1CCN(CCOC)CC2 | 5.19
51 | O=C(N[C@@H]1CCCNC1)C1(Oc2ccc(Cl)cc2)CCNCC1 | -4.73
52 | CCNC(=O)[C@@H]1CCCN1[C@@H](C(=O)NC)c1ccccc1OC | -4.51
53 | Cc1cnc(-c2nc(O)c3c(n2)CN(C(=O)C2CC2)CC3)cn1 | -6.74
54 | CN(CC1CCCCO1)c1nc(-c2cccnc2)nc2c1CCNC2 (configuration not stated) | 3.01
55 | CC1CCCCN1C(=O)c1n[nH]c(=O)c2ccccc12 (configuration not stated) | -0.402
56 | CCC(CC)C(=O)N1CCC2(C1)CN(c1ccccc1)C(=O)CN2C (configuration not stated) | 3.5
57 | CCn1c(CN(C)Cc2csc(C)n2)nc2cc(F)ccc21 | -47
58 | CC(C)CNC(=O)c1cccc(CN2CCc3c(ncn3C)C2)c1 | -6.98
59 | Cc1ccccc1C(CC(=O)N1CCc2sccc2C1)NC(N)=O (configuration not stated) | 0.0773
60 | Cc1cc(C)n(C2=NC(NCCC(C)C)c3c(sc4c3CCCC4)N2)n1 (configuration not stated) | 25
61 | O=C(COc1cccc2c1CCC2=O)NCC(F)(F)F | -8.74
62 | COCC(=O)N1CCC2(CC1)CC(CC(=O)NC1CC1)c1ccccc12 (configuration not stated) | 0.873
63 | CCN(CC)S(=O)(=O)N1CCCN(CC(=O)NC(C)C)CC1 | 2.75
64 | COCc1cn(C2CCN(C(=O)c3ccc(F)c(C)c3)CC2)nn1 | -0.723
65 | Cc1nnc2n1CCN(Cc1csc(-c3ccc(F)cc3)n1)C2 | -6.78
66 | Cc1ccccc1CN1CCC(CNC(=O)Cn2cncn2)CC1 | 3.83
67 | NC(=O)CCN1C(=O)CC(Cc2ccc(F)cc2)C1=O (configuration not stated) | -4.89
68 | Cc1cc(NC(=O)NCC2CCN(C(C)C)C2)no1 (configuration not stated) | -15.3
69 | Cc1ccc(N2CCCN(C(=O)c3cc(Cl)c[nH]3)CC2)nn1 | -9.12

Row | SMILES | cytotoxicity at 10 µM [%]
70 | N#CCCN(CC1CCOC1)Cn1ccc(-c2ccsc2)n1 (configuration not stated) | -2.68
71 | c1cnn(C2CN(c3nc(-c4ccncc4)nc4c3CCC4)C2)c1 | -43
72 | COc1cccc2cc(CNCc3ccnc(N4CCCCC4)c3)oc12 | -0.381
73 | CS(=O)(=O)NC[C@]12COC[C@H]1CN(CC1CCC1)C2 | -110
74 | Cc1ccc(C(=O)NCCCC2(C3OCCO3)CCOCC2)cc1C | 1.48
75 | O=C(c1nc(=O)[nH]c2ccccc12)N1CCCC(CC2CC2)(C(=O)O)C1 (configuration not stated) | 6.56
76 | CCCN(Cc1nccn1C)C(=O)C(CC)Nc1cccc(OC)c1 (configuration not stated) | 0.417
77 | CNC(=O)C1(c2cnccn2)CCCN1C(=O)c1ccc(OC)cc1 (configuration not stated) | -12.9
78 | NC(=O)NCC1CCCCN1C(=O)c1cccc(C(F)(F)F)c1 (configuration not stated) | -7.32
79 | O=C1C(NCc2nnc3n2CCCC3)CCN1CC(F)(F)F (configuration not stated) | -13.8
80 | CCN(Cc1ccncc1)C(=O)CCn1c(C)cc2ccccc21 | -3.38
81 | COc1ccccc1CN(C)C(=O)c1cc(CN2CCC(O)CC2)on1 | -26.7
82 | CC(C)(C)c1coc([C@@H]2COCCN2Cc2c[nH]c3ccccc23)n1 | -1.23
83 | CCOc1cc(=O)n2c(c1C(=O)OCc1ccc(OC)cc1)CCCC2 | 5.95
84 | O=C(N[C@H]1CN(C2CCOCC2)C[C@@H]1C1CC1)c1ccon1 | 5.21
85 | CCN(C)c1ncnc2c1CCN(C(=O)N(C)C)CC2 | -0.0197
86 | CC(=O)NCCC(=O)N(C/C=C/c1ccccc1)CCO | 4.1
87 | CCCS(=O)(=O)N1Cc2c(ncn2Cc2ccccc2)C[C@H]1C(=O)OC | 0.434
88 | CC(C)NC(=O)[C@@H]1Cc2[nH]cnc2CN1CCCc1ccccc1 | 10.1
89 | CC(C)Cc1noc(CC2CCS(=O)(=O)C2)n1 (configuration not stated) | 3.03
90 | CC(C)c1nn(C)c(N(C)C)c1CNC1CCOc2c(F)cccc21 (configuration not stated) | -1.99
91 | Cc1cc(C)n(CC(=O)N2C[C@H]3CC[C@@H](C2)N(CC2CCC2)C3)c(=O)n1 | 13.3
92 | CCC(OC)C(=O)N1CCc2nc(NC)nc(C(=O)N3CCCC3)c2C1 (configuration not stated) | -18.3

Row | SMILES | cytotoxicity at 10 µM [%]
93 | Cc1nc(C2CCN(S(=O)(=O)c3ccc4c(c3)CCO4)CC2)n[nH]1 | -8.91
94 | Cc1noc(C)c1-c1cc(C2CCNCC2)ccn1 | -16.6
95 | COC(=O)C1CCN(C(=O)Cn2ccc(-c3ccccc3)n2)CC1 | -1.22
96 | CC(C)NC(=O)N1CCC2(CC1)COc1ccccc1S(=O)(=O)N(C)C2 | 7.02
97 | CCCC(C)CS(=O)(=O)NCc1cccnc1OC (configuration not stated) | -18
98 | CC(Cn1ccnc1)NC(=O)C1(c2ccc3c(c2)OCCO3)CCCC1 (configuration not stated) | -2.5
99 | O=C(NC1CCC(O)CC1)c1ccc2nc(-c3ccc(F)cc3)cn2c1 (configuration not stated) | 1.31
100 | CCn1cnnc1CNC(=O)NC(c1cccs1)C1CCCC1 (configuration not stated) | -11.2
101 | COCCN1CCc2cc(C(=O)NC(C)C)c(NCC(C)C)nc2CC1 | -163
102 | CC(=O)N[C@H]1CCO[C@@H](c2cccc(NC(=O)c3cccc(F)c3)c2)C1 | 8.75
103 | NC(=O)CN1CC2(CCC1=O)CCN(Cc1ccc(F)cc1Cl)CC2 | 3.59
104 | O=C(NCc1ccccn1)[C@H]1COC[C@H]2CN(Cc3ccoc3)C[C@H]21 | 1.54
105 | CN1C[C@H](O)[C@]2(CCN(C(=O)COc3ccccc3)C2)S1(=O)=O | 1.32
106 | N#CC1(C(=O)N2CCCN(c3nccs3)CC2)CCCCC1 | -5.83
107 | COc1ccccc1Oc1ncccc1CNC(=O)[C@H](N)CC(C)(C)C | -1.73
108 | CN(C)c1nccc(C2CCN(C(=O)CO)CC2)n1 | -23.6
109 | Cc1cnn(CC2CCCCN2c2nn3cc(C)nc3s2)c1 (configuration not stated) | -18.4
110 | Cc1cc(C(=O)N2CCC(Nc3cccnn3)CC2)no1 | -0.0225
111 | C[C@H](N)C(=O)N1CCC(c2[nH]ncc2-c2ccccc2)CC1 | 2.4
112 | O=C(COc1cccc(Cl)c1)N1CCOCC1c1ncon1 (configuration not stated) | -12.3
